Data set [1] concerns Human immunodeficiency virus 2. Nature of the data set: Antiviral activity against HIV2 ROD infected in MT4 cells assessed as cell viability after 5 days by MTT assay. Type of data set: functional, organism-based. Conditions: Human immunodeficiency virus 2, ISOLATE ROD, MT4, 120 h. In outline:
(§1)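 MT-4 cells ([…] cells/mL suspension) infected with HIV-1 IIIB or HIV-2 ROD at 100−300 CCID50, with mock-infected wells run in parallel. Serial 5-fold compound dilutions in triplicate wells. Viability by MTT after 5 days, absorbance at 540 and 690 nm, median OD of three wells. Median ± median absolute deviation from ≥3 independent assays.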
(In general: Tetrazolium assays rely on reduction of a dye to a coloured formazan, in cell work by metabolically active cells.)

The nature of data set [2]: Selectivity index, CC50 for african green monkey Vero cells to EC50 for chikungunya virus Indian ocean strain 899. Conditions: read-out: Ratio CC50/EC50. Type of data set: toxicity, cell-based.
Another data set relates to Chikungunya virus. In words: Antiviral activity against chikungunya virus Indian ocean strain 899 infected in Vero cells assessed as virus-induced cytopathic effect after 6 to 7 days. In kind it is functional, cell-based. The following applies: Indian ocean strain 899, Vero. For orientation: Cytopathic effects are the visible damage that an infection or toxin causes in cultured cells.

Data set [3] can be described thus: Selectivity index, CC50 for african green monkey Vero cells to EC50 for HIV1 3B. Type of data set: toxicity, cell-based. The following applies: read-out: Ratio CC50/EC50. In outline: (§2)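 SI = CC50 in Vero cells ÷ EC50 against HIV-1 IIIB or HIV-2 ROD. CC50 is the 50% antimetabolic concentration from MTS dose−response in Vero. EC50 is from the MT-4/MTT 5-day antiviral assay.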

In data set [4] the test system is Human immunodeficiency virus 1. In words: Antiviral activity against HIV1 3B infected in MT4 cells assessed as cell viability after 5 days by MTT assay. Type of data set: functional, organism-based. The following applies: Human immunodeficiency virus 1, 3B, MT4, 120 h. In outline: as §1
Data set [5] is described as follows: Selectivity index, CC50 for african green monkey Vero cells to EC50 for HIV2 ROD. In kind it is toxicity, cell-based. Conditions: read-out: Ratio CC50/EC50. In outline:
as §2

The record followed here is ChEMBL document CHEMBL3585274, “Antiviral Activity of Diterpene Esters on Chikungunya Virus and HIV Replication” (J Nat Prod, 2015).

The structures appear in SMILES notation.

For `CC(=O)O[C@@]12C[C@@H](C)[C@@]3(O)[C@@H](C=C(CO)C[C@]4(O)C(=O)C(C)=C[C@@H]34)[C@@H]1C2(C)C` [PROSTRATIN], the EC50 (usually the concentration giving half of the maximal effect) turned out to be 0.9 µM in data set [1], 2.7 µM with Chikungunya virus and 1.9 µM in data set [4]. Further, the results for the selectivity ratio in data set [2] and in data set [3] were 22.8 and 171, respectively.
Consider `C=C(C)[C@]12C[C@@H](C)[C@@]34O[C@](Cc5ccccc5)(O[C@@H]1[C@@H]3C=C(COC(=O)Cc1ccc(O)c(OC)c1)C[C@]1(O)C(=O)C(C)=C[C@@H]41)O2` [RESINIFERATOXIN], for which the EC50 in data set [1] was 22.6 µM; with Chikungunya virus, 1.8 µM; in data set [4], 26 µM. In addition, the results for the selectivity ratio in data set [2] and in data set [3] were 2.3 and 8, respectively.
As for `Cc1cn([C@H]2C[C@H](N=[N+]=[N-])[C@@H](CO)O2)c(=O)[nH]c1=O` [ZIDOVUDINE], the EC50 was found to be 6 µM in data set [1] and 7.1 µM in data set [4]. Moreover, the selectivity ratio is > 4180 in data set [5] and 3520 in data set [3].
